Assays:
[1] = Antioxidant activity […] assessed as […] HOCl scavenging activity by spectrophotometry; type: functional
Outline: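 Cell-free HOCl scavenging. HOCl was made by diluting commercial bleach and quantified at 292 nm (ε = 350 mol−1 cm−1). It reacts with taurine to give taurine chloramine, which oxidizes TMB. Absorbance was read at 655 nm, with quercetin as the positive control.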

Myeloperoxidase = molecular target: T1, Myeloperoxidase (Homo sapiens, UniProt P05164); assay: Inhibition of myeloperoxidase (unknown origin) using HOCl/taurine as substrate assessed as inhibition of taurine chloramine production by spectrophotometry; type: single protein
T1 sequence (P05164 whole entry): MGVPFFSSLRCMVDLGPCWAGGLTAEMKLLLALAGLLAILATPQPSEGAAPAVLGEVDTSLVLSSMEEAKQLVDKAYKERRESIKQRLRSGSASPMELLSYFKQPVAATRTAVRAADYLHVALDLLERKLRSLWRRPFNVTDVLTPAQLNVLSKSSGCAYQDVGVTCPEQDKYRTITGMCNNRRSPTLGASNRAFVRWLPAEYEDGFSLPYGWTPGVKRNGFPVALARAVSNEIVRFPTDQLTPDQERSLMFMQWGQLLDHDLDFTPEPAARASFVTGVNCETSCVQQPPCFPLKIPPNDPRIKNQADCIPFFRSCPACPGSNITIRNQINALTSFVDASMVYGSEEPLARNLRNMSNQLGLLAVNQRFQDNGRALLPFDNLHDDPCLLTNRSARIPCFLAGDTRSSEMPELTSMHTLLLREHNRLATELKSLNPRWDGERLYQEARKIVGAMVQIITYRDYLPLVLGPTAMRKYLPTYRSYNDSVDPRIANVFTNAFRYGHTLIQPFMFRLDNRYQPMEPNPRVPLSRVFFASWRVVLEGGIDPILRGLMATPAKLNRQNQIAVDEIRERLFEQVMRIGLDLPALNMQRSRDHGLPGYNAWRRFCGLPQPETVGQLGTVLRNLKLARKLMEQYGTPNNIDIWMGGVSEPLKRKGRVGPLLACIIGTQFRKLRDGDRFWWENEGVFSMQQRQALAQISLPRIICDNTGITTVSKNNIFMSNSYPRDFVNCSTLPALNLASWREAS
Outline: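 MPO, quantified by absorbance at 430 nm (ε = 89 000 mol−1 cm−1 per heme), chlorinating activity was measured. The HOCl produced reacts with taurine to give taurine chloramine, which oxidizes TMB to a blue product read at 655 nm. 5-Fluorotryptamine was the positive control.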

[2] = Cytotoxicity against human neutrophils assessed as cell viability at 10 uM by trypan blue exclusion assay; type: functional; conditions: Neutrophil, read-out: Activity
Outline: (§1)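 Human neutrophil viability was assessed by trypan blue exclusion after compound exposure at up to 100 μM for up to 60 min, including 10 μM, the concentration used in the respiratory burst studies.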

[3] = Antioxidant activity […] assessed as xanthine/xanthine oxidase-induced ROS scavenging activity by WST-1 assay; type: functional
Outline: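 Superoxide was generated by xanthine/xanthine oxidase and detected as reduction of the tetrazolium salt WST-1 to a soluble formazan (modified Tan and Berridge method). Quercetin was the positive control.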

Neutrophil = assay: (§2) Antioxidant activity in human neutrophils assessed as inhibition of oxidative burst-induced ROS production by chemiluminescence assay; type: functional, cell-based
Outline: (§3)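 Human neutrophils were isolated and the respiratory burst was stimulated. Total ROS were measured by luminol-enhanced chemiluminescence (LumCL). DMSO replaced compound in the blanks, taken as 100%. Quercetin and apocynin served as positive controls, and IC50 was taken from concentration–response data.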

[4] = as §2; type: functional, cell-based; conditions: Neutrophil; outline: as §3
[5] = Cytotoxicity against human neutrophils at < 100 uM after 60 mins by trypan blue exclusion assay; type: cell-based; conditions: neutrophil, 1 h; outline: as §1

Row | SMILES | IC50 [1] | IC50 (Myeloperoxidase) | viability at 10 µM [2] | IC50 [3] | Activity (Neutrophil) | IC50 [4] | Activity [5]
1 | CCC(C)CC(C)CC(O)(CO)C(=O)O[C@@H]1CC[C@H](C)[C@@]2(C)C=C([C@@H](C)CO)C(=O)C=C12 (stereo not given in full) | > 100 µM | > 100 µM | > 98% | > 100 µM | Dose-dependent effect | 4.17 µM | Non-toxic
2 | CCC(C)CC(C)CC(O)(CO)C(=O)O[C@@H]1CC[C@H](C)[C@@]2(C)C=C([C@H](C)CO)C(=O)C=C12 (stereo not given in full) | > 100 µM | > 100 µM | > 98% | > 100 µM | Dose-dependent effect | 5.9 µM | Non-toxic
3 | COc1cc(C(C)=O)ccc1O [APOCYNIN] |  |  |  |  |  | 3.9 µM | 
4 | O=c1c(O)c(-c2ccc(O)c(O)c2)oc2cc(O)cc(O)c12 [QUERCETIN] |  |  |  |  |  | 4.86 µM | 
5 | C=C(CO)[C@@]12O[C@@H]1[C@@]1(C)C(=CC2=O)[C@H](OC(=O)C(C)CC(C)CC(C)CC)CC[C@@H]1C (stereo not given in full) [XYLARENONE C] | > 100 µM | > 100 µM | > 98% | > 100 µM | Dose-dependent effect | 6.13 µM | Non-toxic
6 | C=C(CO)[C@@]12O[C@@H]1[C@@]1(C)C(=CC2=O)[C@H](OC(=O)C(O)(CO)CC(C)CC(C)CC)CC[C@@H]1C (stereo not given in full) [XYLARENONE D] | > 100 µM | > 100 µM | > 98% | > 100 µM | Dose-dependent effect | 5.73 µM | Non-toxic
